The text below walks through data of ChEMBL document CHEMBL4428090, “Modeling, Synthesis, and Biological Evaluation of Potential Retinoid X Receptor (RXR)-Selective Agonists: Analogues of 4-[1-(3,5,5,8,8-Pentamethyl-5,6,7,8-tetrahydro-2-naphthyl)ethynyl]benzoic Acid (Bexarotene) and 6-(Ethyl(5,5,8,8-tetrahydronaphthalen-2-yl)amino)nicotinic Acid (NEt-TMN)” (J Med Chem, 2016).

The source made the active and inactive calls. The calls are words filed in the database; no cut-off is given here.

Series [1] concerns the target T1, Retinoid X receptor (Homo sapiens) (UniProt P28702+P48443+P19793). The series can be described thus: Agonist activity at human RXR binding domain and activation domain expressed in human HCT116 cells assessed as rexinoid activity at 100 nM incubated for 24 hrs by luciferase reporter gene based mammalian two-hybrid assay relative to bexarotene. It is filed as cell-based. The gist of the method:
(§1)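 HCT-116 cells plated overnight (80,000/well, DMEM with 10% FBS), co-transfected for 24 h with human RXR binding-domain (bait) and activation-domain (prey) vectors, pFR-Luc Gal4 reporter and renilla control. Treated 24 h at 25, 100 or 1000 nM final; vehicle ethanol or DMSO 0.1%. Dual-luciferase read-out. Three independent assays in triplicate; bexarotene set to 100%.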
In general terms: A reporter such as luciferase makes a cellular process visible.

In series [2] the target is T1, Retinoid X receptor (Homo sapiens). The series can be described thus: Agonist activity at human RXR binding domain and activation domain expressed in human HCT116 cells assessed as rexinoid activity at 25 nM incubated for 24 hrs by luciferase reporter gene based mammalian two-hybrid assay relative to bexarotene. It is filed as cell-based. In outline:
as §1

The target in series [3] is T2, Retinoic acid receptor RXR-alpha (Homo sapiens) (UniProt P19793).
T2 sequence (whole entry): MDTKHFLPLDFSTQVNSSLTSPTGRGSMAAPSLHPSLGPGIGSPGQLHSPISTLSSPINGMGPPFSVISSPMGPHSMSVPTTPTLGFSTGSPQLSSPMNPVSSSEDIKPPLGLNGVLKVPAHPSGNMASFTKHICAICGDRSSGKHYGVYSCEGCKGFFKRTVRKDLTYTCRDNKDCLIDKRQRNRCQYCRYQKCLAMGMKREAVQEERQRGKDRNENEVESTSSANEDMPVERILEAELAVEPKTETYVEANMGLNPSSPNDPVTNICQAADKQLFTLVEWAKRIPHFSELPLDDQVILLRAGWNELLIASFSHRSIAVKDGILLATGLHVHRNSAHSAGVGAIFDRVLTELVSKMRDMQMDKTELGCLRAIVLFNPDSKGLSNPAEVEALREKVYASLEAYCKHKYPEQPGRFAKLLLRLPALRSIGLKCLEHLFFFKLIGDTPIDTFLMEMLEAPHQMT
The series can be described thus: Agonist activity at human RXRalpha expressed in human HCT116 cells assessed as increase in RXRE-mediated transcription at 100 nM incubated for 24 hrs by RXRE luciferase reporter gene assay relative to bexarotene. The format is cell-based. The gist of the method:
(§2)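 HCT-116 cells (80,000/well) co-transfected for 24 h with 250 ng RXRE-luciferase reporter (DR1 element from the rat cellular retinol binding protein II gene), 25 ng pSG5-human RXRα and 20 ng renilla. Dosed 24 h at 25, 100 or 1000 nM final; ethanol or DMSO vehicle 0.1%. Dual-luciferase read-out. Three independent assays in triplicate; bexarotene = 100%.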

Series [4] concerns the target T2, Retinoic acid receptor RXR-alpha (Homo sapiens). Put plainly: Agonist activity at human RXRalpha expressed in human HCT116 cells assessed as increase in RXRE-mediated transcription at 1000 nM incubated for 24 hrs by RXRE luciferase reporter gene assay relative to bexarotene. The format is cell-based. The gist of the method: as §2
In series [5] the target is T1, Retinoid X receptor (Homo sapiens). Put plainly: Agonist activity at human RXR binding domain and activation domain expressed in human HCT116 cells assessed as rexinoid activity at 1000 nM incubated for 24 hrs by luciferase reporter gene based mammalian two-hybrid assay relative to bexarotene. The format is cell-based. In outline:
as §1

Series [6] deals with T2, Retinoic acid receptor RXR-alpha (Homo sapiens). Put plainly: Agonist activity at human RXRalpha expressed in human HCT116 cells assessed as increase in RXRE-mediated transcription at 25 nM incubated for 24 hrs by RXRE luciferase reporter gene assay relative to bexarotene. The format is cell-based. The gist of the method: as §2
The target of series [7] is T3, Retinoic acid receptor RXR-alpha/oxysterols receptor LXR-alpha (Homo sapiens, UniProt P19793+Q13133).
T3 sequence (P19793 whole entry): T2 sequence (whole entry)
T3 sequence (Q13133 whole entry): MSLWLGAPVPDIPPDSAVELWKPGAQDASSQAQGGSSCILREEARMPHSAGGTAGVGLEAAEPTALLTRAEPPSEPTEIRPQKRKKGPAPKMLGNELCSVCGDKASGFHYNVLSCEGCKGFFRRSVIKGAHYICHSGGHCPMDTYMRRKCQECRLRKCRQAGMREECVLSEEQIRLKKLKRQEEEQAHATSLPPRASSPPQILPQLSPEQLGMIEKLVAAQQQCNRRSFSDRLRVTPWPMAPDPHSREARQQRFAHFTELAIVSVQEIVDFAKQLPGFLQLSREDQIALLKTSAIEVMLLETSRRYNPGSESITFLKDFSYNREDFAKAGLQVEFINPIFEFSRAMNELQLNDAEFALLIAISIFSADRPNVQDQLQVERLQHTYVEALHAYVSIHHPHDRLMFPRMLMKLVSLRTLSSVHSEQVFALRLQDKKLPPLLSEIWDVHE
Put plainly: Agonist activity at human RXRalpha/LXRalpha expressed in human HCT116 cells assessed as reduction in SREBP-mediated transcription activity at 100 nM incubated for 24 hrs by luciferase reporter gene assay in presence of 100 nM LXR agonist TO901317 relative to bexarotene. It is filed as cell-based. The arrangement: scale not given: the % may be the effect or the level left. The following applies: 0.1 µM. The gist of the method: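 HCT116 cells co-transfected for 24 h with 100 ng pBP1c(6500)-Luc (about 6500 bp murine SREBP-1c promoter), 10 ng human LXRα and 20 ng renilla. Treated 24 h with compound at 100 nM, alone or with 100 nM TO901317. Luciferase output. Three independent assays in triplicate; bexarotene = 100%.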

In series [8] the target is T2, Retinoic acid receptor RXR-alpha (Homo sapiens). The series can be described thus: Agonist activity at human RXRalpha expressed in human HCT116 cells assessed as increase in RXRE-mediated transcription incubated for 24 hrs by RXRE luciferase reporter gene assay. It is filed as cell-based.
The subject of another series is HuT78. The series can be described thus: Inhibition of HDAC1 gene expression in human HUT78 cells at 100 nM incubated for 48 hrs by quantitative real-time PCR method. It is filed as functional. In outline:
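Hut78 cells resuspended in RPMI with 1% FBS, plated 750,000/well and dosed at 100 nM for 48 h. Total RNA extracted, 0.5 µg DNase-treated RNA reverse-transcribed, then qPCR for HDAC1. Quantified by ΔΔCt, normalized to GAPDH and relative to vehicle-treated cells (2^-ΔΔCt).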
In general terms: Quantitative PCR measures a nucleic acid by following its amplification.

T1 sequence (P28702 whole entry, looked up, one chain of several, the tested form may be a part): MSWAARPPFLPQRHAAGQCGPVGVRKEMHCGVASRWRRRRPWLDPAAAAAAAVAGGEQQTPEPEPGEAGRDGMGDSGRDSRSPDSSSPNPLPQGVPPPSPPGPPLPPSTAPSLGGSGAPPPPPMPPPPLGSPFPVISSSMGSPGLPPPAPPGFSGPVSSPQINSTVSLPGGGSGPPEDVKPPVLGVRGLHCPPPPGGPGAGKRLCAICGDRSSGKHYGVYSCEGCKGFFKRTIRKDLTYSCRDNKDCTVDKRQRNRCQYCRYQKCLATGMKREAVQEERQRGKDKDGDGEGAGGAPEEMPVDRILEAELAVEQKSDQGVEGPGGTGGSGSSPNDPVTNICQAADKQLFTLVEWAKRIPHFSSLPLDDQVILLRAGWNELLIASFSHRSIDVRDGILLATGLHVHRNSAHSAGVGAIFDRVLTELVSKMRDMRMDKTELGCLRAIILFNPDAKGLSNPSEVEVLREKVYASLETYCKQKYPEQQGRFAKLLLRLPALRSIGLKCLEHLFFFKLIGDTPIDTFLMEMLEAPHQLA
T1 sequence (P48443 whole entry, looked up, one chain of several, the tested form may be a part): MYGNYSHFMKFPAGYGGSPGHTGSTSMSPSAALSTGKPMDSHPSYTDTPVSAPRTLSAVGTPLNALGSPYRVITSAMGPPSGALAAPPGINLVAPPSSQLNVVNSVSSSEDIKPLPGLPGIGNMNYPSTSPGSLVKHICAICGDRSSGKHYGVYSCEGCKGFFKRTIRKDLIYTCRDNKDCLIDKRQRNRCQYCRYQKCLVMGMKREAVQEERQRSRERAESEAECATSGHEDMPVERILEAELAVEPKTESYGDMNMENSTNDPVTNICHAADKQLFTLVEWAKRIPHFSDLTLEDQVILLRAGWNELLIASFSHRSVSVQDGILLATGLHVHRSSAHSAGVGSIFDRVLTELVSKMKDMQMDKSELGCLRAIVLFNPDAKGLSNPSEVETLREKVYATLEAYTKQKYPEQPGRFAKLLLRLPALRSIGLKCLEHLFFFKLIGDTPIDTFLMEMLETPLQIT

On to `CCN(c1ccc(C(=O)O)c(F)c1)c1cc2c(cc1C)C(C)(C)CCC2(C)C`, for which the outcome in [1] and in series [4] was Active. For the same compound, the Activity in series [2] was in the range of 140 to 150%; in series [3], 16 to 32%; in [5], 51 to 56%; in series [6], 27 to 66%.
As to `CCN(c1ccc2c(c1)C(C)(C)CCC2(C)C)c1cnc(C(=O)O)cn1`, the Activity in series [7] was 33%; in [2], 11.3%; in series [4], 20 to 43%; in series [5] it was 35 to 58%. In addition, the fold change (FC) in series [1] (in the assay text read “relative to activity at 25 nM” for “relative to bexarotene”) lay in the range of 5 to 16. Further, the outcome in [8] was inactive.
As usually defined, the inhibition is the percentage by which the read-out fell short of the control. Regarding `CCN(c1ccc2c(c1)C(C)(C)CCC2(C)C)c1ccc(C(=O)O)cn1`, the Activity in series [7] lay within 13 to 17%; in series [1], 135 to 146%; in series [3], 68 to 89%; in [4], 20 to 43%; in series [5], 35 to 58%; in series [6], 27 to 66%. Moreover, in series [2], the fold change (FC) was 2. The inhibition result with HuT78 is “inactive”.
`CCN(c1ccc(C(=O)O)c(F)c1)c1ccc2c(c1)C(C)(C)CCC2(C)C`: the values for the Activity result in series [7], in series [3] and in [6] were “Active”, 16 to 32% and 27 to 66%, respectively. Also, the outcome in series [1] and in series [4] was Active.
`CCN(c1ncc(C(=O)O)cn1)c1cc2c(cc1C)C(C)(C)CCC2(C)C`: the Activity in series [7] was 13 to 17%; in series [1], 135 to 146%; in series [3], 68 to 89%; in series [4], 20 to 43%; in series [5], 35 to 58%; in series [6], 27 to 66%. In addition, in [2], the fold change (FC) was determined as 2. This compound also came in with an inhibition at 0.1 µM with HuT78 (HuT78, 48 h) of 28%.
In the case of `CCN(c1ccc(C(=O)O)cc1)c1cc2c(cc1C)C(C)(C)CCC2(C)C`, the outcome in [1] and in series [4] was Active. In addition, the Activity in series [2] lay in the range of 140 to 150%; in [3] it was 16 to 32%; in series [5], 51 to 56%; in series [6] it was 27 to 66%.
